# Screening results deposited in PubChem by The Scripps Research Institute Molecular Screening Center.
# OXTR potentiate: human OXTR potentiators, primary screen, fluorescence, CHO-OTR cells, Fluo-8 calcium; Oxytocin receptor (Homo sapiens), P30559; Fluo-8 calcium fluorescence, potentiator mode; 0% = oxytocin EC15, 100% = EC100; activation, % at 3 µM; 320,000 tested, 0.061% active;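 active = activation above that plate's cutoff, the mean activation of tested compounds plus 3 SD, cut at about 6.6% in these data, passing the limit was not always enough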
# Target sequence (P30559 whole entry, looked up): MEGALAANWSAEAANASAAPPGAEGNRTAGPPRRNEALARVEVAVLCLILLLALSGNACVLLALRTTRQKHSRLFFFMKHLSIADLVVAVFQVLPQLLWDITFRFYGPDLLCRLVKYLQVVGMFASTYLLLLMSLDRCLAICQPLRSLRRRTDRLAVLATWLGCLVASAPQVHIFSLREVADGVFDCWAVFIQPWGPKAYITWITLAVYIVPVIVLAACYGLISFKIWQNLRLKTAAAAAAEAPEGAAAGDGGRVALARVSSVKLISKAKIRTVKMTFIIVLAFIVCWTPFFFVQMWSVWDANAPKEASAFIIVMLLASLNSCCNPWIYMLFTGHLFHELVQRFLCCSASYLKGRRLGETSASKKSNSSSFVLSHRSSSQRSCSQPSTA
#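 Measured by – Fluo-8 calcium dye fluorescence · Test system – human OTR in CHO cells · Dosing – one concentration, 3.0 µM compound · Controls – EC15 oxytocin alone as 0%, 75 nM oxytocin as 100% · Evaluation – normalized max/min fluorescence ratio, % activation · Timing – 6 min pre-incubation, 100 s read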
# OXTR agonist: human OXTR agonists, primary screen, fluorescence, CHO-OTR cells, Fluo-8 calcium. activation, % at 3 µM. Fluo-8 calcium fluorescence; normalized: DMSO 0%, oxytocin 100%. 320,000 tested, 0.32% active. Oxytocin receptor (Homo sapiens), P30559;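 active = activation above the mean of all tested compounds plus 3 SD, cutoff set per screening run, cut at about 20% in these data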;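 note: peak over basal fluorescence ratio from a 100 s FLIPR kinetic read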
# zfTRPN1 agonist: zebrafish TRPN1 channel agonists, primary screen, cell-based, HEK293, calcium fluorescence | transient receptor potential cation channel N1 (TRPN1/NompC), Danio rerio | HEK293 zebrafish TRPN1-YFP, Fluo-8 calcium fluorescence; 100% = response to 87 µM carbachol | activation, % at 3 µM | 220,000 tested, 0.18% active | AID 1424, 2008;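 active = activation above its plate's cutoff, the mean activation of test wells on that plate plus 3 SD, cut at about 19% in these data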
#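 Assay system: Zebrafish TRPN1-YFP in HEK293 cells | Incubation: Dye loading 1 h at 37 °C, then 30 min room temperature | Measured by: Kinetic Fluo-8 fluorescence, ex 470-495, em 515-575 nm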
# V1R ag counter: agonists of human V1a receptor, primary screen, counter-screen for OXTR agonist project, fluorescence, CHO-V1R cells; Vasopressin V1a receptor (Homo sapiens), P37288; Fluo-8 calcium fluorescence, agonist mode; 0% DMSO, 100% 3 nM vasopressin; activation, % at 3 µM; 320,000 tested, 0.25% active;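 active = activation above the mean activation of all tested compounds plus 3 SD, per screening run, cut at about 20% in these data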;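 note: signal is peak over basal fluorescence ratio across a 100 second FLIPR read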
# TRPML3 ag: human TRPML3 channel agonists, primary screen, cell-based, HEK293 TRPML3-YFP, Fluo-8 calcium fluorescence, 3 µM; Mucolipin-3 (Homo sapiens), Q8TDD5; 100% = the carbachol control signal; activation, % at 3 µM; 220,000 tested, 0.29% active; AID 1448, 2008;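 active = activation above its plate's cutoff, the mean activation of the plate's test wells plus 3 SD, cut at about 12% in these data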
#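 Material: HEK293 cells stably carrying human TRPML3-YFP; compound dosing: single dose, 3 µM final nominal compound, 0.3% DMSO final; incubation: 1-h 37 °C dye load, 5-s basal, 120-s post-compound reads; technique: Fluo-8 intracellular calcium fluorescence, excitation 470-495 nm, emission 515-575 nm; read-out basis: percent activation from peak-to-basal fluorescence ratio, scaled between DMSO and carbachol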
# OXTR ag confirm: human OXTR agonists, confirmation, fluorescence, CHO-OTR cells, triplicate. shares compounds with OXTR agonist. Fluo-8 calcium fluorescence, agonist. activation, % at 3 µM. 390 tested, 20% active. AID 434963, 2010;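 active = mean activation above about 20% derived from the earlier single-dose screen, limit read from the data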;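 note: peak over minimum fluorescence ratio per well during a 100 second FLIPR read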
# V1aR counter 3x: V1a receptor agonists, calcium signal, counter-screen for OXTR agonist project, triplicate, fluorescence, CHO-V1R cells; shares compounds with OXTR agonist; Fluo-8 calcium fluorescence; activation, % at 3 µM; 390 tested, 10% active; AID 434991, 2010;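 active = mean activation over triplicate exceeds the hit threshold set in the earlier primary screen, cut at about 20% in these data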;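 note: peak over basal fluorescence ratio within a 100 second read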
# Numbers stand for hits; i = inactive; nt = not tested or not shown. A selection: hits, their analogues and other compounds. The true share with any hit is near 0.55%.
SMILES,OXTR potentiate,OXTR agonist,zfTRPN1 agonist,V1R ag counter,TRPML3 ag,OXTR ag confirm,V1aR counter 3x
COc1cccc(CNCCc2c[nH]c3ccccc23)c1OCc1ccc(F)cc1,i,i,i,i,i,nt,nt
Cc1[nH]c2ccccc2c1C(=O)CN1C(=O)NC(C)(c2ccc(Cl)cc2Cl)C1=O (configuration not stated),i,32,i,i,i,28,i
C=CCOC(=O)C1=C[C@@H](c2ccc(C(F)(F)F)cc2)[C@H](CCCO)[C@@H](OCC)O1,i,20,i,i,i,i,i
Cc1ccc(Oc2ccc(NC(=O)C3=CC=CN4CCS(=O)(=O)N=C34)cc2)cc1,i,24,nt,i,nt,i,i
CC(=O)n1cc([C@H]2C=C(C(=O)NCc3ccccc3)O[C@@H](OCc3ccc(CO)cc3)C2)c2ccccc21,i,i,i,i,i,nt,nt
COc1ccc(C2NCCc3c2[nH]c2ccccc32)cc1COc1ccc(F)cc1 (configuration not stated),i,24.0,i,i,i,23.5,i
COc1ccc(Nc2nc(-c3ccccc3)nc3ccccc23)c(OC)c1,i,29.7,i,i,i,i,i
CC1(C)CC(NCCN2CCN(C3=CC(=C(C#N)C#N)CC(C)(C)C3)CC2)=CC(=C(C#N)C#N)C1,i,i,i,i,i,nt,nt
CC(C)c1cc(=O)oc2c3c4c(cc12)CCCN4CCC3,i,i,i,i,i,nt,nt
CCOC(=O)/C(C#N)=C/C=C1\C=Cc2ccccc2N1CC,i,i,i,i,i,nt,nt
O=C(Nc1ncc(S(=O)(=O)c2ccc([N+](=O)[O-])cc2)s1)c1ccc2ccccc2c1,i,i,i,i,i,nt,nt
CC(NCc1ccc(-c2ccccc2)cc1)C(O)c1ccccc1 (configuration not stated),i,22.9,i,i,i,i,i
C[C@H](CO)N1C[C@H](C)[C@@H](CN(C)Cc2ccncc2)Oc2c(NS(=O)(=O)c3cn(C)cn3)cccc2C1=O,i,i,nt,i,nt,nt,nt
CCN(CC)c1ccc2cc(-c3nnc(-c4ccc(Br)cc4)o3)c(=O)oc2c1,nt,nt,i,nt,i,nt,nt
COC(=O)C1=C(C)N(Cc2ccccc2)C(=NCc2cc(OC)c(OC)c(OC)c2)N[C@H]1c1cccc(F)c1,i,20.9,nt,i,nt,i,i
CN(C)Cc1c(O)ccc2oc(Cc3ccccc3)cc12,i,23.4,i,i,i,i,i
Cc1ccc(C2(C)NC(=O)N(CC(=O)Nc3cccnc3Cl)C2=O)cc1 (configuration not stated),i,i,i,i,i,nt,nt
O=C(O)c1ccc(N/N=C/c2ccc(-c3ccccc3Cl)o2)cc1,i,23.1,i,i,i,i,i
COc1ccc(NC(=O)COC(=O)CCc2ccc(S(=O)(=O)N3CCOCC3)cc2)cc1Cl,i,i,nt,i,nt,nt,nt
CC(=O)c1sc(C(C)(C)C)cc1NC(=O)c1ccccc1C(=O)O,i,i,i,i,i,nt,nt
COc1ccc(N2CCN(CCNC(=O)Nc3ccc(C)c(Cl)c3)CC2)cc1,i,i,nt,i,nt,nt,nt
COc1ccc(CN(C)c2ccc(S(=O)(=O)N3CCN(C)CC3)cc2[N+](=O)[O-])cc1OC,i,26.4,nt,i,nt,i,i
O=C(Nc1ccc(S(=O)(=O)N2CCCCC2)cc1)c1ccc(CN2CCOCC2)cc1,i,20,i,i,i,i,i
Cc1nn(C(C)C(=O)Nc2ccccc2Cl)c(=O)c2nn(-c3ccccc3)c(C)c12 (configuration not stated),i,i,nt,i,nt,nt,nt
CCCCC1(c2ccc(F)cc2)NC(=O)N(CC(=O)Nc2ccc(N3CCOCC3)cc2)C1=O (configuration not stated),i,21,nt,i,nt,i,i
SMILES,OXTR potentiate,OXTR agonist,zfTRPN1 agonist,V1R ag counter,TRPML3 ag,OXTR ag confirm,V1aR counter 3x
Cc1ccc(C2(C)NC(=O)N(CC(=O)N3CCc4ccccc43)C2=O)cc1 (configuration not stated),i,20,nt,i,nt,i,i
COc1ccc(-c2csc(NC(=O)c3ccccc3F)n2)cc1,i,i,nt,i,nt,nt,nt
O=c1oc2ccccc2cc1-c1nc2c(s1)CCc1ccccc1-2,i,i,i,i,i,nt,nt
O=C(COc1ccc2ccc(=O)oc2c1)Nc1cccc(S(=O)(=O)N2CCCCC2)c1,i,21,nt,i,nt,i,i
CCOc1cc(CNCCO)cc(Br)c1OCc1ccc(Cl)cc1Cl,i,20.7,i,i,i,i,i
COc1cccc(C(=O)Nc2ccc(NC(=O)Cc3ccccc3)cc2)c1,i,24,nt,i,nt,i,i
Nc1ccc(Br)c2c1C(=O)c1ccccc1C2=O,i,34,i,i,i,i,i
Cc1ccc(CONC(=O)c2cccc([N+](=O)[O-])c2)cc1,i,i,nt,i,nt,nt,nt
CCOc1ccc(/C=C/C2=Cc3c(sc(NC(=O)CSc4n[nH]c(N)n4)c3C#N)C(C)(C)C2)cc1,i,26.5,i,i,i,i,i
CCOc1ccccc1C(=O)NCC(=O)Nc1ccc(-c2ccccc2)cc1,i,i,nt,i,nt,nt,nt
CCOC(=O)[C@@H]1[C@H]2COc3ccccc3[C@@H]2N2C(=O)N(c3ccc(C)cc3)C(=O)[C@]12C,i,i,nt,i,nt,nt,nt
C=CCn1c(SCC(=O)C23CC4CC(CC(C4)C2)C3)nc(O)cc1=O,i,i,i,i,i,nt,nt
O=c1oc2cc(O)ccc2cc1-c1nc2c(s1)CCc1ccccc1-2,i,26,25,i,i,160,181
Cc1ccc(-c2noc(CCC(=O)NCCc3ccccc3Cl)n2)cc1,i,20,i,i,i,i,i
O=C(Nc1nc(-c2nc3ccccc3s2)cs1)c1ccc(S(=O)(=O)N2CCOCC2)cc1,i,21.3,i,i,i,i,i
CC(=O)Nc1ccc(NC(=O)COC(=O)C2(c3ccc(Cl)cc3)CCCC2)cc1,i,19.8,i,i,i,i,i
NS(=O)(=O)c1ccc(CCNCc2ccccc2OCc2ccc(Cl)cc2)cc1,i,28,nt,i,nt,i,i
COc1ccc(CCn2c(C(C)C)nc3c(c(=O)c4ccccc4n3C)c2=O)cc1,i,30.2,i,i,i,i,i
Clc1ccccc1OCc1nnc(-c2ccccc2Br)o1,i,i,i,i,i,nt,nt
O=C(C[C@H]1C/C=C\CC[C@H](Cc2ccc(F)cc2)C(=O)O[C@@H](c2ccccc2)CNC1=O)N[C@@H](CO)Cc1ccccc1,i,i,nt,i,nt,nt,nt
CCN(CC)C(=O)c1ccc(/C=C/c2c[nH]c3ccccc23)[n+](C)c1,i,i,i,i,i,nt,nt
